Reference: ChEMBL document CHEMBL4387708, “Enhancement of Benzothiazoles as Pteridine Reductase-1 Inhibitors for the Treatment of Trypanosomatidic Infections” (J Med Chem, 2019)
Active and inactive are the calls of the source. No cut-off for these calls is given here.

Key:
[1] = target: Voltage-gated inwardly rectifying potassium channel KCNH2 (Homo sapiens, UniProt Q12809); assay: Displacement of Tracer Red from human ERG by fluorescence polarization assay
[2] = Selectivity ratio of IC50 for Leishmania major pteridine reductase 1 to IC50 for N-terminal His-tagged Trypanosoma brucei pteridine reductase 1
Leishmania infantum = assay: Growth inhibition of luciferase expressing Leishmania infantum axenic amastigotes infected in human THP1 cells at 10 uM measured after 72 hrs by steady-glo luminescence assay relative to control; format: organism-based; conditions: for growth inhibition (GI): leishmania infantum, 72 h, 10 µM; for inhibition at 10 µM: Leishmania infantum, THP-1, 72 h, read-out: GI
Cytochrome P450 1A2 = target: T1, Cytochrome P450 1A2 (Homo sapiens, UniProt P05177); assay: Inhibition of human CYP1A2 expressed in baculovirus infected insect cells using beetle D-luciferin as substrate preincubated for 30 mins followed by NADPH addition and measured after 30 mins by CYP450-Glo assay
T1 sequence (P05177 whole entry): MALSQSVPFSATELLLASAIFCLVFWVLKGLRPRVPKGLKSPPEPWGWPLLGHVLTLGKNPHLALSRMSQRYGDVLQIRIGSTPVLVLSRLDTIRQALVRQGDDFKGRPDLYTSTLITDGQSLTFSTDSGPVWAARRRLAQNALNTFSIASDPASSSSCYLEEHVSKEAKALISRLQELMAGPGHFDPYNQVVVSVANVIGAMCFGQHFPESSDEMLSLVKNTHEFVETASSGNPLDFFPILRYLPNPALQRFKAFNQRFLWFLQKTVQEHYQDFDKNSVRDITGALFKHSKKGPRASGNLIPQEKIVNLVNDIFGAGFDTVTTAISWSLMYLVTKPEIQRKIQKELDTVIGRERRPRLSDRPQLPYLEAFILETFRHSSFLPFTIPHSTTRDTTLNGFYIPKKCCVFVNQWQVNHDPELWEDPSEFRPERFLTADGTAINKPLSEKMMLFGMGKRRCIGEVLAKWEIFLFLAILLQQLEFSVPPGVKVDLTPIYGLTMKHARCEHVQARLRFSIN

Trypanosoma cruzi = assay: Growth inhibition of trypomastigote form of Trypanosoma cruzi Y infected in human U2OS cells at 50 uM measured after 72 hrs by DRAQ5 DNA dye based confocal microscopic analysis relative to control; format: organism-based; conditions: for inhibition at 50 µM: Trypanosoma cruzi, Y, U2OS, read-out: GI; for growth inhibition (GI): trypanosoma cruzi, 50 µM
[3] = Cytotoxicity against human U2OS cells assessed as reduction in cell number; format: cell-based
[4] = Inhibition of N-terminal His-tagged Trypanosoma brucei pteridine reductase 1 using di-hydrobiopterine as substrate measured at 1 min interval for 50 mins in presence of NADPH
Summary of the method: (§1)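 Photometric PTR1 assay with NADPH and dihydrobiopterin substrate. H₄B formation is coupled non-enzymatically to cytochrome c reduction, read as signal increase at 550 nm.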

Trypanosoma brucei [5] = assay: Inhibition of N-terminal His-tagged Trypanosoma brucei pteridine reductase 1 at 50 uM using di-hydrobiopterine as substrate measured at 1 min interval for 50 mins in presence of NADPH relative to control; summary of the method: as §1
Cytochrome P450 3A4 = Cytochrome P450 3A4 (Homo sapiens, UniProt P08684); assay: Inhibition of human CYP3A4 expressed in baculovirus infected insect cells using beetle D-luciferin as substrate preincubated for 30 mins followed by NADPH addition and measured after 30 mins by CYP450-Glo assay
Sequence of Cytochrome P450 3A4 (P08684 whole entry): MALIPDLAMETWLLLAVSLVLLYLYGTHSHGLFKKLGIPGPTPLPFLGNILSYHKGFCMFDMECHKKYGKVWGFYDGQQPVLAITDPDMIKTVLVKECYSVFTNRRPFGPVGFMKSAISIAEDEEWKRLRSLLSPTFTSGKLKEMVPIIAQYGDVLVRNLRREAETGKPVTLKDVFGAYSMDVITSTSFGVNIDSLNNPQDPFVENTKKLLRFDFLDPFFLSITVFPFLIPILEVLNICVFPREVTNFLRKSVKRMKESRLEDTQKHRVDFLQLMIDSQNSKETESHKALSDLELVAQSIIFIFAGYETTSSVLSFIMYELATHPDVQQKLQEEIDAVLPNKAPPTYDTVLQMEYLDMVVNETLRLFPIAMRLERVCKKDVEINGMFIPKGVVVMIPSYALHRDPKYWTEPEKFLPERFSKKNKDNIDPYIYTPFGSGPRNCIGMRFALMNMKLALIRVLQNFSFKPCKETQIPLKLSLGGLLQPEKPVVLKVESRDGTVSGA

[6] = target: T2, Pteridine reductase 1 (Leishmania major) (UniProt Q01782); assay: Inhibition of Leishmania major pteridine reductase 1 at 50 uM using di-hydrobiopterine as substrate in presence of NADPH relative to control; summary of the method: as §1
T2 sequence (whole entry): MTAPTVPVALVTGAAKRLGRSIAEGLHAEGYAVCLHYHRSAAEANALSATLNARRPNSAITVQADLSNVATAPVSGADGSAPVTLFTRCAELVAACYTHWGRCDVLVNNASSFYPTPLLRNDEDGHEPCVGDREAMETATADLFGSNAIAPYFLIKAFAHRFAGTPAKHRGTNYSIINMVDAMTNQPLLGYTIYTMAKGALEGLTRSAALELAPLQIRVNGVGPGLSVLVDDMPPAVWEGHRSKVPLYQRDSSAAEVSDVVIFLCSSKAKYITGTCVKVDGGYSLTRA

[7] = Mitochondrial toxicity in human 786-O cells measured after 6 hrs by MitoTracker Red chloromethyl-X-rosamine based assay; format: cell-based, 786-0
Pteridine reductase 1 = target: T3, Pteridine reductase 1 (Leishmania major, UniProt Q01782); assay: Inhibition of Leishmania major pteridine reductase 1 using di-hydrobiopterine as substrate in presence of NADPH; summary of the method: as §1
T3 sequence (Q01782 whole entry): T2 sequence (whole entry)

Cytochrome P450 2D6 = Cytochrome P450 2D6 (Homo sapiens, UniProt P10635); assay: Inhibition of human CYP2D6 expressed in baculovirus infected insect cells using beetle D-luciferin as substrate preincubated for 30 mins followed by NADPH addition and measured after 30 mins by CYP450-Glo assay
Sequence of Cytochrome P450 2D6 (P10635 whole entry): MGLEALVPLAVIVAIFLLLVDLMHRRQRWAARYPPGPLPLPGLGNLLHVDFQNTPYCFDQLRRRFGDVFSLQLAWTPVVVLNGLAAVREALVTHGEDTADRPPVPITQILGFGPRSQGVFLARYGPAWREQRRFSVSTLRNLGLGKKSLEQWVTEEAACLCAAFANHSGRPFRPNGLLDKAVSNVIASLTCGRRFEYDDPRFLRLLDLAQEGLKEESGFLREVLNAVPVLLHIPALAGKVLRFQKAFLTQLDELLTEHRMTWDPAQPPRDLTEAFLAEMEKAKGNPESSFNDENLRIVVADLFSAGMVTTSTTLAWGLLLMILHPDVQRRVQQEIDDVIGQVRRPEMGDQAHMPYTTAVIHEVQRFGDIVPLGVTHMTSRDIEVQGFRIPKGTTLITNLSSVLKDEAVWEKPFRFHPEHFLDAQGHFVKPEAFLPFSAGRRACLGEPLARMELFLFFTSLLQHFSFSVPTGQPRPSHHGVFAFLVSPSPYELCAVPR

[8] = Cytotoxicity against human A549 cells after 48 hrs by Celltiter-glo assay; format: cell-based
Trypanosoma brucei [9] = assay: Growth inhibition of Trypanosoma brucei bloodstream forms at 10 uM measured after 72 hrs by resazurin-based fluorescence assay relative to control; format: organism-based; conditions: Trypanosoma brucei, read-out: GI
Cytochrome P450 2C19 = Cytochrome P450 2C19 (Homo sapiens, UniProt P33261); assay: Inhibition of human CYP2C19 expressed in baculovirus infected insect cells using beetle D-luciferin as substrate preincubated for 30 mins followed by NADPH addition and measured after 30 mins by CYP450-Glo assay
Sequence of Cytochrome P450 2C19 (P33261 whole entry): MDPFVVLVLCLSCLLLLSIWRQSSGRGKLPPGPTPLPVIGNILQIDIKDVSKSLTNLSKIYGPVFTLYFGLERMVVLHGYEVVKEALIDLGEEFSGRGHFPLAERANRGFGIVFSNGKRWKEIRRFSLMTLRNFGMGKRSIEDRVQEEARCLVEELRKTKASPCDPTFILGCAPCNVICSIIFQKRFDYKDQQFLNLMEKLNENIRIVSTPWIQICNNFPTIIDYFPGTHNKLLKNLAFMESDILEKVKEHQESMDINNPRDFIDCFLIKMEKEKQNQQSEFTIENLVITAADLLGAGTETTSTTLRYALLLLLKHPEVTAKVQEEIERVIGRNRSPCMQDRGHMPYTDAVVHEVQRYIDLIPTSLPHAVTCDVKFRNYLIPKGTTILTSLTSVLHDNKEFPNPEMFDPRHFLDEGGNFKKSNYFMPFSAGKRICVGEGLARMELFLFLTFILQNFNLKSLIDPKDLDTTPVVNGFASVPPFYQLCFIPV

Cytochrome P450 2C9 = Cytochrome P450 2C9 (Homo sapiens, UniProt P11712); assay: Inhibition of human CYP2C9 expressed in baculovirus infected insect cells using beetle D-luciferin as substrate preincubated for 30 mins followed by NADPH addition and measured after 30 mins by CYP450-Glo assay
Sequence of Cytochrome P450 2C9 (P11712 whole entry): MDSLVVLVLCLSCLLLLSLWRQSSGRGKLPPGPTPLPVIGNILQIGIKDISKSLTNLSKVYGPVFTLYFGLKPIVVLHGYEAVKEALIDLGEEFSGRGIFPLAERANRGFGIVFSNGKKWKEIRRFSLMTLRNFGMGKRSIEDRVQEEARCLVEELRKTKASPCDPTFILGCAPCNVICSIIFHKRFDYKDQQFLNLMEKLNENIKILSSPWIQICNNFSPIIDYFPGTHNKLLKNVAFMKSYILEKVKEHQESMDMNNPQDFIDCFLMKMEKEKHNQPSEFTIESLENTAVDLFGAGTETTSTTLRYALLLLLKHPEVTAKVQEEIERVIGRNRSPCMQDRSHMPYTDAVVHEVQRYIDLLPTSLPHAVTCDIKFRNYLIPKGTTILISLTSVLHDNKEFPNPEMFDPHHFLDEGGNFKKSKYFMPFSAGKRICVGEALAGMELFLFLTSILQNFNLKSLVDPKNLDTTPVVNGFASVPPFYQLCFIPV

[10] = Cytotoxicity against human THP1 cells after 72 hrs by MTT assay; format: cell-based, THP-1; conditions: read-out: NOAEL

Sequence of Voltage-gated inwardly rectifying potassium channel KCNH2 (Q12809 whole entry): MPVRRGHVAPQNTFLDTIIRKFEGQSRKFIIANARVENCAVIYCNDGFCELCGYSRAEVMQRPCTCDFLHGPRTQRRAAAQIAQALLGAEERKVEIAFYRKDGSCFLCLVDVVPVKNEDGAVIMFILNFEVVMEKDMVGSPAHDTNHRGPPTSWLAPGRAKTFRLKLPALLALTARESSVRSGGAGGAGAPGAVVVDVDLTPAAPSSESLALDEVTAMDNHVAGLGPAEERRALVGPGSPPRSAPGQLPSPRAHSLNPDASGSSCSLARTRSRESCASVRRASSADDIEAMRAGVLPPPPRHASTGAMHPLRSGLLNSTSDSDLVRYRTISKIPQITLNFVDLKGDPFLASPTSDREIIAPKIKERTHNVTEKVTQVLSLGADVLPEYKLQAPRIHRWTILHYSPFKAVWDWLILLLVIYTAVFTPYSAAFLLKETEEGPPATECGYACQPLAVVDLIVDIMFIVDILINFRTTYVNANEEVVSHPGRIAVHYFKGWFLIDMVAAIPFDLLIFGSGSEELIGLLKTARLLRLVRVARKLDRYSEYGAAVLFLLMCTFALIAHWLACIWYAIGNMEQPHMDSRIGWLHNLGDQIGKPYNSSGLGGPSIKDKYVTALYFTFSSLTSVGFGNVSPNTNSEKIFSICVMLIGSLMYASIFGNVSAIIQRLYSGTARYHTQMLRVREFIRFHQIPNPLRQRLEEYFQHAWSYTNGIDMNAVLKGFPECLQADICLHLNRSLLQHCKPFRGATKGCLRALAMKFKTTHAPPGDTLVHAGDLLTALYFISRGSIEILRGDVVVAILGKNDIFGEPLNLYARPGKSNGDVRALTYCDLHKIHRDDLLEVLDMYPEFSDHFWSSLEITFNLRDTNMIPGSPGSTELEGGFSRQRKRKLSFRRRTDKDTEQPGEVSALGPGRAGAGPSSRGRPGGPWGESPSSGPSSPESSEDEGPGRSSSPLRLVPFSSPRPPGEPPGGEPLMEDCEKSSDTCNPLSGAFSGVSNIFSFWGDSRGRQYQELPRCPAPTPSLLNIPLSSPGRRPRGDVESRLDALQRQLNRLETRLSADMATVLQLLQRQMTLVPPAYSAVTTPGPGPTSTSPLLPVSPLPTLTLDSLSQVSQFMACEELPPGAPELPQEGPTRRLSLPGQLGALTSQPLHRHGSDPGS

Structure (SMILES) | Ratio IC50 [2] | IC50 (Cytochrome P450 1A2) [µM] | IC50 [4] [µM] | inhibition (Trypanosoma brucei [5]) [%] | IC50 (Cytochrome P450 3A4) [µM] | inhibition [6] | IC50 (Pteridine reductase 1; read-out: IC50) [µM] | IC50 (Cytochrome P450 2D6) [µM] | IC50 (Cytochrome P450 2C19) [µM] | IC50 (Cytochrome P450 2C9) [µM] | IC50 [1] [µM] | growth inhibition (GI) (Leishmania infantum) | inhibition at 50 µM (Trypanosoma cruzi) [%] | GI50 [3] [µM] | IC50 at 6 h [7] [µM] | GI50 at 48 h [8] [µM] | inhibition at 10 µM (Trypanosoma brucei [9]) [%] | MNTC at 72 h [10] [µM] | further results
Nc1nc2ccc(C(=O)NC(c3ccccc3)c3ccccc3)cc2s1 | 2 to 100 | > 25 | 18.5 | > 60 | < 10 | > 60% | 88.5 | < 10 | < 10 | < 10 | > 25 |  | 37.8 | > 25 | > 25 | > 25 | 10 | > 25 | inhibition at 10 µM (Leishmania infantum): 15%
Nc1nc2ccc(C(=O)NCc3ccccc3N)cc2s1 | 2 to 100 | > 25 | 13.9 | > 60 | 10 to 25 | > 60% | 64.7 | 10 to 25 | > 25 | > 25 | > 25 | Non-Toxic | 6.1 | > 25 | > 25 | > 25 | 8 | > 25 | 
Nc1nc2ccc(C(=O)NCCc3c[nH]c4ccccc34)cc2s1 | 2 to 100 | > 25 | 23.3 | > 60 | > 25 | inactive |  | > 25 | 10 to 25 | > 25 | > 25 | Non-Toxic | 1.64 | > 25 | > 25 | > 25 | 27 | > 25 | IC50 (Pteridine reductase 1): Not Active
Nc1nc2c(C(=O)NCc3ccc(Cl)c(Cl)c3)cc(O)c(O)c2s1 | 2 to 100 | > 25 | 32.3 | > 60 | < 10 | > 60% | 36.8 | < 10 | > 25 | > 25 | > 25 | Non-Toxic | 18.3 | > 25 | > 25 | > 25 | 16 | > 25 | 
Nc1nc2ccc(C(=O)NCc3ccccc3[N+](=O)[O-])cc2s1 | 2 to 100 | > 25 | 6.46 | > 60 | < 10 | > 60% | 3.51 | > 25 | > 25 | > 25 | > 25 | Non-Toxic | 19 | > 25 | < 10 | > 25 | 18 | > 25 | 
CS(=O)(=O)c1ccc2nc(N)sc2c1 | 2 to 100 | > 25 | 34.2 | > 60 | > 25 | > 60% | 32.9 | > 25 | > 25 | > 25 | > 25 | Non-Toxic | 17.4 | > 25 | > 25 | > 25 | 17 | > 25 | 
Nc1nc2ccc(C(=O)NCc3ccc(Cl)c(Cl)c3)cc2s1 | 2 to 100 | > 25 | 5.4 | > 60 | < 10 | > 60% | 15.3 | < 10 | < 10 | > 25 | > 25 |  |  | > 25 | < 10 | > 25 | 5 | > 25 | inhibition at 10 µM (Leishmania infantum): 5%; growth inhibition (GI) (Trypanosoma cruzi): Non-Toxic

Second part, led by results:

Ratio IC50 [2] | IC50 (Cytochrome P450 1A2) [µM] | IC50 [4] [µM] | inhibition (Trypanosoma brucei [5]) [%] | IC50 (Cytochrome P450 3A4) [µM] | inhibition [6] | IC50 (Pteridine reductase 1; read-out: IC50) [µM] | IC50 (Cytochrome P450 2D6) [µM] | IC50 (Cytochrome P450 2C19) [µM] | IC50 (Cytochrome P450 2C9) [µM] | Structure (SMILES) | IC50 [1] [µM] | growth inhibition (GI) (Leishmania infantum) | inhibition at 50 µM (Trypanosoma cruzi) [%] | GI50 [3] [µM] | IC50 at 6 h [7] [µM] | GI50 at 48 h [8] [µM] | inhibition at 10 µM (Trypanosoma brucei [9]) [%] | MNTC at 72 h [10] [µM] | further results
2 to 100 | > 25 | 30.9 | > 60 | < 10 | > 60% | 30.1 | < 10 | > 25 | > 25 | Nc1nc2c(C(=O)NCc3ccccc3)cc(O)c(O)c2s1 | > 25 | Non-Toxic | 5.85 | > 25 | 10 to 25 | 10 to 25 | 15 | > 25 | 
2 to 100 | > 25 | 12 | > 60 | < 10 | inactive |  | < 10 | < 10 | < 10 | Nc1nc2ccc(C(=O)N(Cc3ccccc3)Cc3ccc(Cl)c(Cl)c3)cc2s1 | > 25 | Non-Toxic | 62.1 | > 25 | 10 to 25 | > 25 | 26 | > 25 | IC50 (Pteridine reductase 1): Not Active
2 to 100 | > 25 | 1.7 | > 60 | 10 to 25 | > 60% | 66.6 | > 25 | < 10 | > 25 | COC(=O)c1ccc(COc2ccc3nc(N)sc3c2)cc1 | 10 to 25 | Non-Toxic | 8.79 | > 25 | > 25 | > 25 | 22 | 10 to 25 | 
2 to 100 | > 25 | > 100 | > 60 | 10 to 25 | > 60% | 65.9 | < 10 | < 10 | 10 to 25 | COC(=O)c1ccc(CS(=O)(=O)c2ccc3nc(N)sc3c2)cc1 | > 25 |  |  | > 25 | > 25 | > 25 | 14 | > 25 | inhibition at 10 µM (Leishmania infantum): 12%; growth inhibition (GI) (Trypanosoma cruzi): Non-Toxic
2 to 100 | > 25 | 16.5 | > 60 | > 25 | > 60% | 36 | > 25 | > 25 | 10 to 25 | COC(=O)c1ccc(CNC(=O)c2ccc3nc(N)sc3c2)cc1 | > 25 | Non-Toxic |  | > 25 | > 25 | > 25 | 16 | > 25 | growth inhibition (GI) (Trypanosoma cruzi): Non-Toxic
